ChEMBL document CHEMBL3627676, “Modulation of disulfide dual ENKephalinase inhibitors (DENKIs) activity by a transient N-protection for pain alleviation by oral route” (Eur J Med Chem, 2015)
Active and inactive are the calls of the source.

Experiments:
Mus musculus [1] = assay: Antinociceptive activity in po dosed OF1 mouse assessed as increase in jump latency by hot plate test; assay type: functional, organism-based
Procedure, shortened: (§1)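 Hot plate test in male OF1 mice (20–25 g). 150 mg/kg given per os in EtOH/PEG400/H2O (1/4/5). Jump latency recorded by stop-watch, cut-off 240 s, followed over time. Mean ± sem, n = 7–8 per group.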

Plasma [2] = assay: Drug level in Sprague-Dawley rat plasma treated with 1-(1-{2-[(1-Ethoxycarbonyloxy-ethoxycarbonylmethyl)-carbamoyl]-3-phenyl-propyldisulfanylmethyl}-3-methylsulfanyl-propylcarbamoyloxy)-ethyl isobutyrate at 800 uM incubated for 1 to 60 mins by LC/MS analysis; assay type: ADME, cell-free
Procedure, shortened: (§2)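 Prodrug at 800 µM final concentration incubated at 37 °C in male Sprague-Dawley rat plasma (heparin lithium; 66 mg protein/mL) for 1, 5, 15, 30 and 60 min. Reaction stopped with absolute EtOH. Parent and metabolites monitored by LC/MS, in triplicate.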

Mus musculus [3] = assay: Antinociceptive activity in iv dosed OF1 mouse assessed as increase in jump latency by hot plate test; assay type: functional, organism-based
Procedure, shortened: (§3)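 Hot plate in male OF1 mice. 10 mg/kg given iv in EtOH/Cremophor/H2O (1/1/8) or EtOH/Tween 80/H2O (1/1/8). Jump latency recorded with a 240 s cut-off over a time course. n = 6 per group.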

Mus musculus [4] = assay: Analgesic activity in OF1 mouse assessed as decrease in hindpaw licking at 50 mg/kg ,po administered 90 mins prior to formalin challenge by formalin test; assay type: functional; set-up: scale not given: the % may be the effect or the level left
Procedure, shortened: (§4)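 Male OF1 mice, 25e32 g, 50 mg/kg given orally in ethanol/0.5% methylcellulose in water (1.5/98.5) before formalin. After 30 min adaptation, 20 µL of 5% formalin injected s.c. into the hindpaw. Licking/biting of the injected paw timed by stop-watch during the early phase (0–5 min). Analgesia (%) versus vehicle, n = 6–8 per group.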

Mus musculus [5] = assay: Analgesic activity in OF1 mouse assessed as decrease in hindpaw licking at 50 mg/kg ,po administered 150 mins prior to formalin challenge by formalin test; assay type: functional; set-up: scale not given: the % may be the effect or the level left; procedure, shortened: as §4
Mus musculus [6] = assay: Analgesic activity in OF1 mouse assessed as decrease in hindpaw licking at 50 mg/kg ,po administered 210 mins prior to formalin challenge by formalin test relative to control; assay type: functional, organism-based; procedure, shortened: as §4
Mus musculus [7] = assay: Antiallodynic activity in po dosed OF1 mouse partial sciatic nerve ligation model assessed as increase in mechanical threshold to pressure after 30 mins by von Frey test; assay type: functional, organism-based
Procedure, shortened: (§5)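 PSNL mice (male OF1, 16–18 g; partial sciatic ligation of 33–50% under isoflurane). Oral gavage at 12.5, 25 or 50 mg/kg in EtOH/0.5% methylcellulose (1.5/98.5). Von Frey up-down withdrawal thresholds measured on ipsilateral and contralateral paws before dosing and at 30, 60 and 120 min. Kruskal-Wallis with Dunn's test.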

Mus musculus [8] = assay: Antiallodynic activity in po dosed OF1 mouse partial sciatic nerve ligation model assessed as increase in mechanical threshold to pressure after 60 mins by von Frey test; assay type: functional, organism-based; procedure, shortened: as §5
Mus musculus [9] = assay: Antiallodynic activity in po dosed OF1 mouse partial sciatic nerve ligation model assessed as increase in mechanical threshold to pressure after 120 mins by von Frey test; assay type: functional, organism-based; procedure, shortened: as §5
Mus musculus [10] = assay: Antiallodynic activity in OF1 mouse partial sciatic nerve ligation model assessed as increase in mechanical threshold to pressure at 50 mg/kg, po after 45 to 60 mins by von Frey test; assay type: functional, organism-based
Mus musculus [11] = assay: Antiallodynic activity in po dosed OF1 mouse partial sciatic nerve ligation model assessed as increase in mechanical threshold to pressure at 25 mg/kg, po after 30 mins by von Frey test; assay type: functional; procedure, shortened: as §5
Mus musculus [12] = assay: Antiallodynic activity in po dosed OF1 mouse partial sciatic nerve ligation model assessed as increase in mechanical threshold to pressure at 25 mg/kg, po after 60 mins by von Frey test; assay type: functional; procedure, shortened: as §5
Mus musculus [13] = assay: Antiallodynic activity in po dosed OF1 mouse partial sciatic nerve ligation model assessed as increase in mechanical threshold to pressure at 25 mg/kg, po after 120 mins by von Frey test; assay type: functional; procedure, shortened: as §5
Mus musculus [14] = assay: Antinociceptive activity in OF1 mouse assessed as increase in jump latency at 150 mg/kg, po by hot plate test; assay type: functional, organism-based; procedure, shortened: as §1
Mus musculus [15] = assay: Antinociceptive activity in OF1 mouse assessed as increase in jump latency at 10 mg/kg, iv by hot plate test; assay type: functional, organism-based; procedure, shortened: as §3
Mus musculus [16] = assay: Analgesic activity in OF1 mouse assessed as decrease in hindpaw licking at 50 mg/kg ,po administered 20 mins prior to formalin challenge by formalin test; assay type: functional; set-up: scale not given: the % may be the effect or the level left; procedure, shortened: as §4
Mus musculus [17] = assay: Analgesic activity in OF1 mouse assessed as decrease in hindpaw licking at 50 mg/kg ,po administered 60 mins prior to formalin challenge by formalin test; assay type: functional; set-up: scale not given: the % may be the effect or the level left; procedure, shortened: as §4
Mus musculus [18] = assay: Analgesic activity in OF1 mouse assessed as decrease in hindpaw licking at 50 mg/kg ,po administered 120 mins prior to formalin challenge by formalin test; assay type: functional; procedure, shortened: as §4
Mus musculus [19] = assay: Antiallodynic activity in OF1 mouse partial sciatic nerve ligation model assessed as increase in mechanical threshold to pressure at 50 mg/kg, po after 45 mins by von Frey test; assay type: functional
Procedure, shortened: (§6)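 PSNL in male OF1 mice (16–18 g): under isoflurane, a tight ligation placed around 33–50% of the right sciatic nerve. 50 mg/kg given by oral gavage in EtOH/0.5% methylcellulose (1.5/98.5). Paw withdrawal threshold (g) measured with von Frey filaments by up-down method before dosing and at 45, 90 and 150 min. n = 5–7 per group.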

Mus musculus [20] = assay: Antiallodynic activity in OF1 mouse partial sciatic nerve ligation model assessed as increase in mechanical threshold to pressure at 50 mg/kg, po after 90 mins by von Frey test; assay type: functional; procedure, shortened: as §6
Mus musculus [21] = assay: Antiallodynic activity in OF1 mouse partial sciatic nerve ligation model assessed as increase in mechanical threshold to pressure at 50 mg/kg, po after 150 mins by von Frey test; assay type: functional; procedure, shortened: as §6
Mus musculus [22] = assay: Antihyperalgesic activity in OF1 mouse partial sciatic nerve ligation model assessed as increase in […] threshold to thermal stimuli at 50 mg/kg, po measured at 90 mins by planar test relative to control; assay type: functional
Procedure, shortened: (§7)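 Male OF1 PSNL mice given 50 mg/kg orally in EtOH/0.5% methylcellulose in water (1.5/98.5). Thermal hyperalgesia assessed by plantar test as paw withdrawal to a thermal stimulus, expressed relative to the contralateral paw, at time points up to 150 min.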

Mus musculus [23] = assay: Antihyperalgesic activity in OF1 mouse partial sciatic nerve ligation model assessed as increase in […] threshold to thermal stimuli at 50 mg/kg, po measured upto 150 mins by planar test; assay type: functional, organism-based; procedure, shortened: as §7
Aminopeptidase N = Aminopeptidase N (Homo sapiens, UniProt P15144); assay: Inhibition of recombinant human Aminopeptidase N using L-Ala-beta-NA as substrate preincubated for 30 mins followed by substrate addition measured after 30 mins by fluorometry
Chain of Aminopeptidase N (P15144 whole entry): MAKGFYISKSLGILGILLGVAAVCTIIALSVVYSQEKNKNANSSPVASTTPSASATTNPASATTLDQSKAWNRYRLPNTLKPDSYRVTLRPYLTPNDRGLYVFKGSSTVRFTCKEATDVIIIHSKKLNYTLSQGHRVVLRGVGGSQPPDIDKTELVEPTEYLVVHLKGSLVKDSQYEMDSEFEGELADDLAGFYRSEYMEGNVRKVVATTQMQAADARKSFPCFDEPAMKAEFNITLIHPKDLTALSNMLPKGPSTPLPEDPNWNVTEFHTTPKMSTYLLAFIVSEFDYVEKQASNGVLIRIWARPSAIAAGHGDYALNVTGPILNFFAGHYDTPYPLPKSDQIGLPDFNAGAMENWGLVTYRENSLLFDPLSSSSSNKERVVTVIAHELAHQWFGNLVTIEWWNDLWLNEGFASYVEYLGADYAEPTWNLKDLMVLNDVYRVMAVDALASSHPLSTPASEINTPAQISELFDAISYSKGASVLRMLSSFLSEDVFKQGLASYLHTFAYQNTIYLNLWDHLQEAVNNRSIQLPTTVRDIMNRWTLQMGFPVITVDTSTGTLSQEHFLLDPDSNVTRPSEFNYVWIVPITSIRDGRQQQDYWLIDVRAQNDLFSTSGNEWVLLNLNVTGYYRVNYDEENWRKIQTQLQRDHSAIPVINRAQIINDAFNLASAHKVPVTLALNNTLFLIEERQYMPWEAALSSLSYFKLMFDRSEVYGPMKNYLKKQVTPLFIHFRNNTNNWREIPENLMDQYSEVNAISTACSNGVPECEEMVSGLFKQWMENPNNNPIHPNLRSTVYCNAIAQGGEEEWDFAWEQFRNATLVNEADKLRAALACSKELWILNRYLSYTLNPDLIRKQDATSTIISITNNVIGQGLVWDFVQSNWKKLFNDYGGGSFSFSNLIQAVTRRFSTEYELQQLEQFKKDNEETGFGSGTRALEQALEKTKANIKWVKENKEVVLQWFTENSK

Neprilysin = Neprilysin (Homo sapiens, UniProt P08473); assay: Inhibition of recombinant human Neprilysin using Suc-Ala-Ala-Phe-AMC as substrate preincubated for 30 mins followed by substrate addition measured after 30 mins by fluorometry
Chain of Neprilysin (P08473 whole entry): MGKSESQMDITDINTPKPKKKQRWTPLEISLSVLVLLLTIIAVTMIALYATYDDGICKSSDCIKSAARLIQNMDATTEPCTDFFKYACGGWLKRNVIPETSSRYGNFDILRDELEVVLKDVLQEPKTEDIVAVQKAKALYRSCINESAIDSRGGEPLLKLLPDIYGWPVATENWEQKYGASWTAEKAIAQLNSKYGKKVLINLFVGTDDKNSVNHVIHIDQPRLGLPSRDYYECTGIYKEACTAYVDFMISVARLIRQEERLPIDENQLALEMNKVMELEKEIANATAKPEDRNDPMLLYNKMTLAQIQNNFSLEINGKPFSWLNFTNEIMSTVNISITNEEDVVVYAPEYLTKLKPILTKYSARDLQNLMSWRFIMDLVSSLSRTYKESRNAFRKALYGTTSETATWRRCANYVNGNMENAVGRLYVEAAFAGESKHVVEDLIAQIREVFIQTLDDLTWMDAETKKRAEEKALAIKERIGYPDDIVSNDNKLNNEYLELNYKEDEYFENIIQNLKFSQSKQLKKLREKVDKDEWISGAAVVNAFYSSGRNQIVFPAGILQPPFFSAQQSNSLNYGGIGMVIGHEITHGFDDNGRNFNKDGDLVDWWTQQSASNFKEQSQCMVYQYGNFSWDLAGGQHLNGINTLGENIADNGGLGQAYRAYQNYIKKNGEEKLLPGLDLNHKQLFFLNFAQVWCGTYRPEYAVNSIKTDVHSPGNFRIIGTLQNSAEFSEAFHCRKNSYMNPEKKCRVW

Plasma [24] = assay: Prodrug conversion in Sprague-Dawley rat plasma assessed as formation of 1-{1-[2-(Carboxymethyl-carbamoyl)-3-phenyl-propyldisulfanylmethyl]-3-methylsulfanyl-propylcarbamoyloxy}-ethyl isobutyrate at 800 uM incubated for 1 to 60 mins by LC/MS analysis; assay type: ADME, cell-free; procedure, shortened: as §2
Plasma [25] = assay: Prodrug conversion in Sprague-Dawley rat plasma assessed as formation of (S)-2-((S)-3-(((S)-2-amino-4-(methylthio)butyl)disulfanyl)-2-benzylpropanamido)propanoic acid at 800 uM incubated for 1 to 60 mins by LC/MS analysis; assay type: ADME, cell-free; procedure, shortened: as §2
Plasma [26] = assay: Prodrug conversion in Sprague-Dawley rat plasma assessed as formation of PL37 at 800 uM incubated for 1 to 60 mins by LC/MS analysis; assay type: ADME, cell-free; procedure, shortened: as §2

Row | Structure (SMILES) | Activity (Mus musculus [1]) | Activity (Mus musculus [3]) | Activity (Mus musculus [4]) [%] | Activity (Mus musculus [5]) [%] | Activity (Mus musculus [6]) | also measured
1 | C[S+]([O-])CC[C@H](N)CSSC[C@@H](Cc1ccccc1)C(=O)NCC(=O)OCc1ccccc1 (some centres undefined) | Active |  |  |  |  | 
2 | C[S+]([O-])CC[C@H](N)CSSCC1(C(=O)N[C@@H](CC(=O)O)C(=O)O)CCCC1 (some centres undefined) | Active |  |  |  |  | 
3 | CSCC[C@H](N)CSSC[C@@H](Cc1ccccc1)C(=O)NCC(=O)OCc1ccccc1 | Active |  |  |  |  | 
4 | CSCC[C@H](N)CSSC[C@@H](Cc1ccccc1)C(=O)NCC(=O)O | Active |  |  |  |  | Drug metabolism (Plasma [2]): metabolite_detected
5 | CC(OC(=O)N[C@@H](CC[S+](C)[O-])CSSC[C@@H](Cc1ccccc1)C(=O)NCC(=O)O)OC(=O)C(C)C (some centres undefined) | inactive | inactive | 39 | 38 | inactive | Activity (Mus musculus [7]): Dose-dependent effect; Activity (Mus musculus [8]): Dose-dependent effect; Activity (Mus musculus [9]): Dose-dependent effect; Activity (Mus musculus [10]): Active; Activity (Mus musculus [11]): 40%; Activity (Mus musculus [12]): 52%; Activity (Mus musculus [13]): 63%
6 | CCOC(=O)OC(C)OC(=O)CNC(=O)[C@@H](CSSC[C@@H](N)CCSC)Cc1ccccc1.O=C(O)/C=C/C(=O)O (some centres undefined) |  |  |  |  |  | Activity (Mus musculus [14]): Active; Activity (Mus musculus [15]): Active; Activity (Mus musculus [16]): 62%; Activity (Mus musculus [17]): 31%; Activity (Mus musculus [18]): inactive
7 | CSCC[C@@H](CSSC[C@@H](Cc1ccccc1)C(=O)NCC(=O)O)NC(=O)OC(C)OC(=O)C(C)C (some centres undefined) | inactive | inactive | 34 | 31 | inactive | Activity (Mus musculus [19]): 64%; Activity (Mus musculus [20]): 56%; Activity (Mus musculus [21]): 18%; Activity (Mus musculus [22]): 100%; Activity (Mus musculus [23]): Active; Drug metabolism (Plasma [2]): metabolite_detected
8 | O=C(O)CNC(=O)C(CS)Cc1ccccc1 (centres undefined) [THIORPHAN] |  |  |  |  |  | Ki (Aminopeptidase N): > 10 µM
9 | CC(OC(=O)N[C@@H](CC[S+](C)[O-])CSSCC1(C(=O)N[C@@H](CC(=O)O)C(=O)O)CCCC1)OC(=O)C(C)C (some centres undefined) | inactive | inactive | 46 | 47 | inactive | 
10 | C[S+]([O-])CC[C@H](N)CSSC[C@@H](Cc1ccccc1)C(=O)NCC(=O)O (some centres undefined) | Active |  |  |  |  | 
11 | CC(OC(=O)N[C@@H](CC[S+](C)[O-])CSSC[C@@H](Cc1ccccc1)C(=O)NCC(=O)OCc1ccccc1)OC(=O)C(C)C (some centres undefined) | inactive | inactive | 39 | 38 | inactive | 
12 | CSCC[C@@H](CSSC[C@@H](Cc1ccccc1)C(=O)NCC(=O)OCc1ccccc1)NC(=O)OC(C)OC(=O)C(C)C (some centres undefined) | inactive | inactive | 34 | 26 | inactive | 
13 | CCOC(=O)OC(C)OC(=O)CNC(=O)[C@@H](CSSC[C@@H](N)CC[S+](C)[O-])Cc1ccccc1 (some centres undefined) | Active |  |  |  |  | 
14 | C[S+]([O-])CC[C@H](N)CS (some centres undefined) |  |  |  |  |  | Ki (Neprilysin): > 10 µM
15 | CCOC(=O)OC(C)OC(=O)CNC(=O)[C@@H](CSSC[C@H](CC[S+](C)[O-])NC(=O)OC(C)OC(=O)C(C)C)Cc1ccccc1 (some centres undefined) | inactive | inactive | 39 | 38 | inactive | 
16 | O=C(O)C[C@H](NC(=O)C1(CS)CCCC1)C(=O)O |  |  |  |  |  | Ki (Aminopeptidase N): > 10 µM
17 | CCOC(=O)OC(C)OC(=O)CNC(=O)[C@@H](CSSC[C@H](CCSC)NC(=O)OC(C)OC(=O)C(C)C)Cc1ccccc1 (some centres undefined) |  |  | 32 | 30 | inactive | Drug metabolism (Plasma [24]): metabolite_detected; Drug metabolism (Plasma [25]): metabolite_detected; Activity (Mus musculus [14]): inactive; Activity (Mus musculus [15]): inactive; Activity (Mus musculus [16]): 25%; Activity (Mus musculus [17]): 56%; Activity (Mus musculus [18]): 31%; Drug metabolism (Plasma [26]): metabolite_notdetected
